{"source": "ChEMBL document CHEMBL5678798", "about": "(Clin Cancer Res, 2009)", "key": {"[1]": {"tested_on": "COLO 205", "experiment": "Induction of cell cycle arrest in human COLO 205 cells assessed as cells accumulation at G2 phase at 1 umol/L incubated for 48 hrs by propidium iodide staining based flow cytometric analysis (reference value: 22%)", "type": "functional", "conditions": "dose 1 µmol/L, at 1 µM", "method_in_brief": "(§1)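 COLO 205, MCF-7 or NCI-H929 cells seeded in 96-well plates overnight at 37°C, then exposed to DMSO or increasing compound concentrations for 24 or 48 h. Fixed and stained with propidium iodide (Vindelov method), then analysed by flow cytometry for sub-G1, G1, S and G2-M fractions. Experiment repeated twice.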"}, "[2]": {"target": "Serine/threonine-protein kinase D1 (Homo sapiens) (UniProt Q15139)", "experiment": "Inhibition of N-terminal His6-tagged recombinant full-length human PKCmu expressed in Sf21 cells at 3 uM by filter binding assay relative to control", "method_in_brief": "(§2)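 Outsourced single-concentration screen in a commercial panel of 233 protein kinases, run as radiometric filter-binding activity assays. Test agent was tested at 0.3 or 3 µmol/L, as given in each line, from a 10 mmol/L DMSO stock. Activity is expressed as percent inhibition relative to control.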"}, "[3]": {"target": "RAC-alpha serine/threonine-protein kinase (Homo sapiens, UniProt P31749)", "experiment": "Inhibition of AKT1 (unknown origin)"}, "[4]": {"tested_on": "COLO 205", "experiment": "Induction of cell cycle arrest in human COLO 205 cells assessed as cells accumulation at S phase at 1 umol/L incubated for 48 hrs by propidium iodide staining based flow cytometric analysis (reference value: 9%)", "type": "functional", "conditions": "dose 1 µmol/L, at 1 µM", "method_in_brief": "as §1"}, "[5]": {"target": "Tyrosine-protein kinase JAK3 (Homo sapiens, UniProt P52333)", "sequence (P52333 whole entry)": "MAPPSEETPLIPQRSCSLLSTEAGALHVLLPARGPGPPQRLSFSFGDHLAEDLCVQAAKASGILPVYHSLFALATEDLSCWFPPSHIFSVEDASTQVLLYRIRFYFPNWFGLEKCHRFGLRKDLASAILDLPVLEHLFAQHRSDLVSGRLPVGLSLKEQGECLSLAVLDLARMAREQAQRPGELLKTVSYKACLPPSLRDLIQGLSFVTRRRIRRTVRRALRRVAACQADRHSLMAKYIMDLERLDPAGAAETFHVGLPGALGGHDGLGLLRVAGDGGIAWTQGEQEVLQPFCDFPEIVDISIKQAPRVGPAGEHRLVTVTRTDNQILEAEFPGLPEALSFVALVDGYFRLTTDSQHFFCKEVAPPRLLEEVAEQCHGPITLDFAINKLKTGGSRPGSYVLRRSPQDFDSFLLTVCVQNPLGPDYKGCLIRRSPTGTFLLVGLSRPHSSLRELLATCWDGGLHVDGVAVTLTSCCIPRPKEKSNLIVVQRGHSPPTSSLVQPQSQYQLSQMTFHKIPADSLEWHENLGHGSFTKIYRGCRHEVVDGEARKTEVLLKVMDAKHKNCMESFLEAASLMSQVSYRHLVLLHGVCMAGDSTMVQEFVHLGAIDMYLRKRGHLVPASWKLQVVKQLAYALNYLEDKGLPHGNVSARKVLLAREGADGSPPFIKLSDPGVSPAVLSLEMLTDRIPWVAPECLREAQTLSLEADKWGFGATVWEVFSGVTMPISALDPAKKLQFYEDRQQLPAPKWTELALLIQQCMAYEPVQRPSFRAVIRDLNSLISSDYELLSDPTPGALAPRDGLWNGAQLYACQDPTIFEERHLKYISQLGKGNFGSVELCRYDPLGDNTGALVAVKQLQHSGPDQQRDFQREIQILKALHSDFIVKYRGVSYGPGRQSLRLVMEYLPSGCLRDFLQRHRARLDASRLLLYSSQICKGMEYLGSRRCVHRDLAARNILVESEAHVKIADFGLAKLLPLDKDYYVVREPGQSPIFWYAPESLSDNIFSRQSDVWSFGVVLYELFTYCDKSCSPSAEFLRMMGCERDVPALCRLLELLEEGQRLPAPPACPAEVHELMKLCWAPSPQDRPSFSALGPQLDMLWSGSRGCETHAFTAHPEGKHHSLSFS", "experiment": "Inhibition of JAK3 (unknown origin)"}, "[6]": {"target": "NUAK family SNF1-like kinase 1 (Homo sapiens) (UniProt O60285)", "experiment": "Inhibition of N-terminal 6His-tagged recombinant human ARK5 (2 to end residues) expressed in baculovirus infected Sf21 cells at 0.3 uM by filter binding assay relative to control", "method_in_brief": "(§3)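 KinaseProfiler panel of 233 kinases: radiometric filter-binding activity assays with compound at 0.3 or 3 µmol/L. Read-out is percent inhibition.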"}, "[7]": {"tested_on": "KARPAS-299", "experiment": "Antiproliferative activity against human KARPAS-299 cells assessed as reduction in cell viability after 72 hrs by CellTiter-Glo assay", "type": "functional, cell-based", "conditions": "KARPAS-299, 72 h", "method_in_brief": "(§4)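 Cells seeded in 96-well plates, left overnight at 37°C, then exposed to a range of test concentrations for 72 h. Viability read by CellTiter-Glo luminescence; IC50 from four-parameter curve fit. Lines kept at 37°C, 5% CO2, in recommended growth medium.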"}, "[8]": {"target": "Serine/threonine-protein kinase PAK 6 (Homo sapiens) (UniProt Q9NQU5)", "experiment": "Inhibition of N-terminal His6-tagged recombinant human PAK6 (382 to end residues) expressed in Sf21 cells at 3 uM by filter binding assay relative to control"}, "[9]": {"experiment": "Inhibition of […] N-terminal 6His-tagged full length human P110delta/full length human p85beta expressed in baculovirus infected Sf21 cells at 0.3 uM by filter binding assay relative to control", "conditions": "condition cancer"}, "[10]": {"target": "Phosphatidylinositol 4,5-bisphosphate 3-kinase catalytic subunit beta isoform (Homo sapiens, UniProt P42338)", "experiment": "Inhibition of PI3Kbeta (unknown origin)"}, "[11]": {"target": "Protein-tyrosine kinase 2-beta (Homo sapiens) (UniProt Q14289)", "experiment": "Inhibition of N-Terminal His6-tagged recombinant full-length human Pyk2 expressed in baculovirus infected Sf21 cells at 0.3 uM by filter binding assay relative to control", "method_in_brief": "as §3"}, "[12]": {"target": "Death-associated protein kinase 2 (Homo sapiens) (UniProt Q9UIK4)", "experiment": "Inhibition of N-terminal GST-tagged recombinant human full length DAPK2 expressed in baculovirus infected Sf21 cells at 0.3 uM by filter binding assay relative to control", "method_in_brief": "as §2"}, "[13]": {"target": "Serine/threonine-protein kinase tousled-like 2 (Homo sapiens) (UniProt Q86UE8)", "experiment": "Inhibition of N-terminal 6His-tagged recombinant human TLK2 (388 to end residues) expressed in baculovirus infected Sf21 cells at 3 uM by filter binding assay relative to control", "method_in_brief": "as §2"}, "[14]": {"tested_on": "L-363", "experiment": "Antiproliferative activity against human L-363 cells assessed as reduction in cell viability after 72 hrs by CellTiter-Glo assay", "type": "functional, cell-based", "conditions": "L-363, 72 h", "method_in_brief": "as §4"}, "[15]": {"target": "Serine/threonine-protein kinase PAK 4 (Homo sapiens) (UniProt O96013)", "experiment": "Inhibition of N-terminal His6/C-terminal GST-tagged recombinant human PAK4 (295 to end residues) expressed in baculovirus infected Sf21 cells at 3 uM by filter binding assay relative to control"}, "[16]": {"target": "Insulin receptor (Mus musculus) (UniProt P15208)", "sequence (P15208 28-748 limits assumed)": "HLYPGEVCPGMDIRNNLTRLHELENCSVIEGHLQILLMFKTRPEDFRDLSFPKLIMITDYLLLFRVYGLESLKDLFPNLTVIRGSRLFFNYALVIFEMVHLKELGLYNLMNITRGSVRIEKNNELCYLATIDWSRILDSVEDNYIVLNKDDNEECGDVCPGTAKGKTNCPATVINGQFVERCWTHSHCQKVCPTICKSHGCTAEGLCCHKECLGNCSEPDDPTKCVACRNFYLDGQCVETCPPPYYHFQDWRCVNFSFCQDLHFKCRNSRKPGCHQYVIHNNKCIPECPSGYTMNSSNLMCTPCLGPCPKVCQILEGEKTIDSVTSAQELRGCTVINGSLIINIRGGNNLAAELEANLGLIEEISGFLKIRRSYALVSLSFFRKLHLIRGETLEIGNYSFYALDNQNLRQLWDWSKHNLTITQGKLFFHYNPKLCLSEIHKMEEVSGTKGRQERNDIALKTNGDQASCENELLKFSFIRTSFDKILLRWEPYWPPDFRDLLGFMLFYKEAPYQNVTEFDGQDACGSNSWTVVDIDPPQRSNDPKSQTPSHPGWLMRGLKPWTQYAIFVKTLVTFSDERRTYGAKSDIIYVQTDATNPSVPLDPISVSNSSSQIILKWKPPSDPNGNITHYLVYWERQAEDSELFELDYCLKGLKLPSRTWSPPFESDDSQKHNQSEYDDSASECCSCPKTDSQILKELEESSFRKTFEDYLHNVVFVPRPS", "sequence (P15208 753-1372 limits assumed)": "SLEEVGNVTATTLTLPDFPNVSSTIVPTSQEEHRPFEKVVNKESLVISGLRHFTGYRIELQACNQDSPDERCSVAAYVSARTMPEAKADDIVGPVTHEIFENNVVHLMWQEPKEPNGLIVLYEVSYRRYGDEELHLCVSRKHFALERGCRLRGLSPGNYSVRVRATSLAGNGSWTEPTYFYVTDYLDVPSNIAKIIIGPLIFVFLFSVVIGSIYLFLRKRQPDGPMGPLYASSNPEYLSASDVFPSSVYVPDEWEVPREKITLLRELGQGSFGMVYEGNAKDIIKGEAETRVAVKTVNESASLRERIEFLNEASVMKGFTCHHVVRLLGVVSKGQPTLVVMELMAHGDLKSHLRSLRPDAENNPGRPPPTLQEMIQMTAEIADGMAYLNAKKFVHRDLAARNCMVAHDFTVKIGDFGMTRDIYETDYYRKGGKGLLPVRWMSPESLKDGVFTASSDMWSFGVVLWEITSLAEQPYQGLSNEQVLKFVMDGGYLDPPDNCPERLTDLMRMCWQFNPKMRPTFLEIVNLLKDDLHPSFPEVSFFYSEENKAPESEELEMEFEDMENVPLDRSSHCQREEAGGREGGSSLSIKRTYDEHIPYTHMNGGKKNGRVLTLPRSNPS", "conditions": "CD-1, dose 30.0 mg/kg, route po, time 21.0 day"}, "[17]": {"experiment": "Antiproliferative activity against human L-82 cells assessed as reduction in cell viability after 72 hrs by CellTiter-Glo assay", "type": "functional, cell-based", "conditions": "L-82, 72 h", "method_in_brief": "as §4"}, "[18]": {"target": "Vascular endothelial growth factor receptor 1 (Homo sapiens) (UniProt P17948)", "sequence (P17948 whole entry)": "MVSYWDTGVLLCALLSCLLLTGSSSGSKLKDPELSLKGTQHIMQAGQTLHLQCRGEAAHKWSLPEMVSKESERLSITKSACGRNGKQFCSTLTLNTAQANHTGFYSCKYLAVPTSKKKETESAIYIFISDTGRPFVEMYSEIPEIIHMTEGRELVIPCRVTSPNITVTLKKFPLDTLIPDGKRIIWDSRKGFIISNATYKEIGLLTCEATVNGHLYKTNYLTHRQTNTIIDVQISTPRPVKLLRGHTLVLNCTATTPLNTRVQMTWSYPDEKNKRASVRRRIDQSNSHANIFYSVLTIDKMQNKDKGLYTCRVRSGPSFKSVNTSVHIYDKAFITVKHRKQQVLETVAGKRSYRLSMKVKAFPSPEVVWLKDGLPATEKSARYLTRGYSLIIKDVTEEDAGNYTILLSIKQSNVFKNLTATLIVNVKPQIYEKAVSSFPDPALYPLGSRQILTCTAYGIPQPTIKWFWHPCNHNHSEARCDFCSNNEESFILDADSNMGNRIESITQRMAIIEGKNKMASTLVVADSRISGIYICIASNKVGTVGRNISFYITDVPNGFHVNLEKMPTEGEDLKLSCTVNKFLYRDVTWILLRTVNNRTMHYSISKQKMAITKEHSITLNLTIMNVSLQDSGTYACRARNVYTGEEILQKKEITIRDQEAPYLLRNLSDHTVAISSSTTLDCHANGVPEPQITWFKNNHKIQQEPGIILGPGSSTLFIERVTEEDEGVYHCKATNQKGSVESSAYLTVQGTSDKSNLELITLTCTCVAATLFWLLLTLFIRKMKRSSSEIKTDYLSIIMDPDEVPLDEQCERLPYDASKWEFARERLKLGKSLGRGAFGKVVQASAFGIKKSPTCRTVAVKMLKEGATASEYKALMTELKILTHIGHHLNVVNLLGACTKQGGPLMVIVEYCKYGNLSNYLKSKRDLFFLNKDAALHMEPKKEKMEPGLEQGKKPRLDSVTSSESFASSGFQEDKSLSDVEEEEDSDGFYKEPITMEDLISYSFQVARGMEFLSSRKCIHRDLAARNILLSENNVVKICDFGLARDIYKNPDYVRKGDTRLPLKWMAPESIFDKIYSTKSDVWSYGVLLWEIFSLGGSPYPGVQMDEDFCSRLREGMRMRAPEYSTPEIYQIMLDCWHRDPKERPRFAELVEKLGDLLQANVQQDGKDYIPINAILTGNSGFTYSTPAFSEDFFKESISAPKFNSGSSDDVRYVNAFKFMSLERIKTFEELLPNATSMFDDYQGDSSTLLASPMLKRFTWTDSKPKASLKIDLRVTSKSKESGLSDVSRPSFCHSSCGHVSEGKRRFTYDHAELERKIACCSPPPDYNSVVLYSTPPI", "experiment": "Inhibition of N-terminal GST-tagged recombinant human Flt1 (783 to end residues) expressed in baculovirus infected Sf21 cells at 0.3 uM by filter binding assay relative to control", "method_in_brief": "as §2"}, "[19]": {"target": "Tyrosine-protein kinase SYK (Homo sapiens, UniProt P43405)", "experiment": "Inhibition of SYK (unknown origin)"}, "[20]": {"experiment": "Antiproliferative activity against human RDES cells assessed as reduction in cell viability after 72 hrs by CellTiter-Glo assay", "type": "functional, cell-based", "conditions": "RD-ES", "method_in_brief": "as §4"}, "[21]": {"tested_on": "EJM", "experiment": "Antiproliferative activity against human EJM cells assessed as reduction in cell viability after 72 hrs by CellTiter-Glo assay", "type": "functional, cell-based", "method_in_brief": "as §4"}, "[22]": {"target": "Insulin receptor (Homo sapiens, UniProt P06213)", "experiment": "Inhibition of N-terminal His6-tagged recombinant human IR (1005 to 1310 residues) expressed in baculovirus infected Sf21 cells by filter binding assay"}, "[23]": {"tested_on": "JJN-3", "experiment": "Antiproliferative activity against human JJN-3 cells assessed as reduction in cell viability after 72 hrs by CellTiter-Glo assay", "type": "functional, cell-based", "conditions": "JJN-3, 72 h", "method_in_brief": "as §4"}, "[24]": {"target": "Mitogen-activated protein kinase 11 (Homo sapiens) (UniProt Q15759)", "experiment": "Inhibition of N-terminal GST fusion protein corresponding to full-length human SAPK2b expressed in Escherichia coli at 3 uM by filter binding assay relative to control", "method_in_brief": "as §2"}, "[25]": {"target": "Ephrin type-A receptor 5 (Homo sapiens) (UniProt P54756)", "sequence (P54756 whole entry)": "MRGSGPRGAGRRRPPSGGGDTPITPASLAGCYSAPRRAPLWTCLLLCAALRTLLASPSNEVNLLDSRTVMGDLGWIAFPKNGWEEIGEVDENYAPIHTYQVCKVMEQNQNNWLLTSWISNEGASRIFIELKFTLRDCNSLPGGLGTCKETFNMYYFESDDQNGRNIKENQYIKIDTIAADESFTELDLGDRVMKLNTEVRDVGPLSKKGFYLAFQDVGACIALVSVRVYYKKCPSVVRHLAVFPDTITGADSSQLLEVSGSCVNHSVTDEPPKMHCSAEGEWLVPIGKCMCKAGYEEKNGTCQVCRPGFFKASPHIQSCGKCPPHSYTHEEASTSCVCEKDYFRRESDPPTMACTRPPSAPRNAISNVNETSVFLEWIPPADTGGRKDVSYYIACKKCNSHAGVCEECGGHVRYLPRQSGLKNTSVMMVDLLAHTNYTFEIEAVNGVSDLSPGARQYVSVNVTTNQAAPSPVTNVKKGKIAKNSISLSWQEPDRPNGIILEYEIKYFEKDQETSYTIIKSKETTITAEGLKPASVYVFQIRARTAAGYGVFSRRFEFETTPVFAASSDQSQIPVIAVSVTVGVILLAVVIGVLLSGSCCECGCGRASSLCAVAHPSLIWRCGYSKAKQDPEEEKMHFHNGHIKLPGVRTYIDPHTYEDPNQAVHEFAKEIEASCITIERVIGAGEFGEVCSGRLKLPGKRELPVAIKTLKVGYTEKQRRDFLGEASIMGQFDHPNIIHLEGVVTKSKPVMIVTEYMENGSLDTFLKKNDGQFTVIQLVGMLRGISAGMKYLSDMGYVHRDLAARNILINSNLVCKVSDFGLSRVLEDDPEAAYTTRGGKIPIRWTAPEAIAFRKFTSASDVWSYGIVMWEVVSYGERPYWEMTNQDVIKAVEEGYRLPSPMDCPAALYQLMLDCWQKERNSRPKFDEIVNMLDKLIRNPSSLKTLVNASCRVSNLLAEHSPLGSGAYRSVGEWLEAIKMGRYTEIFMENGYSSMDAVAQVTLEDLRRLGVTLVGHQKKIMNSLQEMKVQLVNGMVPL", "experiment": "Inhibition of N-terminal His6-tagged human EphA5 expressed in baculovirus infected Sf21 cells at 0.3 uM by filter binding assay relative to control", "method_in_brief": "as §2"}, "[26]": {"target": "Serine/threonine-protein kinase PLK2 (Homo sapiens) (UniProt Q9NYY3)", "experiment": "Inhibition of human Snk at 3 uM by filter binding assay relative to control"}, "[27]": {"target": "Cyclin-dependent kinase 16 (Homo sapiens, UniProt Q00536)", "experiment": "Inhibition of PCTAIRE1 (unknown origin)"}, "[28]": {"target": "Serine/threonine-protein kinase Nek3 (Homo sapiens) (UniProt P51956)", "experiment": "Inhibition of N-terminal 6His-tagged recombinant full length human NEK3 expressed in baculovirus infected Sf21 cells at 3 uM by filter binding assay relative to control", "method_in_brief": "as §3"}, "[29]": {"target": "Tyrosine-protein kinase JAK2 (Homo sapiens, UniProt O60674)", "experiment": "Inhibition of JAK2 (unknown origin)"}}, "note": "The source made the active and inactive calls. The calls are words filed in the database; no cut-off is given here."}
{"compound": "CCc1cc(Nc2nccc(-c3c(-c4ccc(OC)c(C(=O)Nc5c(F)cccc5F)c4)nc4ccccn34)n2)c(OC)cc1N1CCC(N2CCN(S(C)(=O)=O)CC2)CC1", "values": [{"measurement": "Activity", "setting": "[1]", "result": 12, "unit": "%"}, {"measurement": "inhibition", "setting": "[2]", "result": 1, "unit": "%"}, {"measurement": "IC50", "setting": "[3]", "result": "> 10", "unit": "µM"}, {"measurement": "Activity", "setting": "[4]", "result": 6, "unit": "%"}, {"measurement": "IC50", "setting": "[5]", "result": 13, "unit": "µM"}, {"measurement": "inhibition", "setting": "[6]", "result": 4, "unit": "%"}, {"measurement": "IC50", "setting": "[7]", "result": "> 30", "unit": "µM"}, {"measurement": "inhibition", "setting": "[8]", "result": 0, "unit": "%"}, {"measurement": "inhibition at 0.3 µM", "setting": "[9]", "result": 1, "unit": "%"}, {"measurement": "IC50", "setting": "[10]", "result": "> 10", "unit": "µM"}, {"measurement": "inhibition", "setting": "[11]", "result": 21, "unit": "%"}, {"measurement": "inhibition", "setting": "[12]", "result": 1, "unit": "%"}, {"measurement": "inhibition", "setting": "[13]", "result": 0, "unit": "%"}, {"measurement": "IC50", "setting": "[14]", "result": 0.165, "unit": "µM"}, {"measurement": "inhibition", "setting": "[15]", "result": 0, "unit": "%"}, {"measurement": "inhibition", "setting": "[16]", "result": "inactive"}, {"measurement": "IC50", "setting": "[17]", "result": "> 30", "unit": "µM"}, {"measurement": "inhibition", "setting": "[18]", "result": 10, "unit": "%"}, {"measurement": "IC50", "setting": "[19]", "result": 3.2, "unit": "µM"}, {"measurement": "IC50", "setting": "[20]", "result": 0.062, "unit": "µM"}, {"measurement": "IC50", "setting": "[21]", "result": "> 30", "unit": "µM"}, {"measurement": "IC50", "setting": "[22]", "result": 0.074, "unit": "µM"}, {"measurement": "IC50", "setting": "[23]", "result": "> 30", "unit": "µM"}, {"measurement": "inhibition", "setting": "[24]", "result": 11, "unit": "%"}, {"measurement": "inhibition", "setting": "[25]", "result": 11, "unit": "%"}, {"measurement": "inhibition", "setting": "[26]", "result": -8, "unit": "%"}, {"measurement": "IC50", "setting": "[27]", "result": "> 10", "unit": "µM"}, {"measurement": "inhibition", "setting": "[28]", "result": 16, "unit": "%"}, {"measurement": "IC50", "setting": "[29]", "result": "> 16", "unit": "µM"}]}
